Source: ChEMBL document CHEMBL1144032, “Potent antagonists of the CCR2b receptor. Part 3: SAR of the (R)-3-aminopyrrolidine series” (Bioorg Med Chem Lett, 2008)
The source made the active and inactive calls. No cut-off for these calls is given here.

Legend:
[1] = target: T1, C-C chemokine receptor type 2 (Homo sapiens, UniProt P41597); assay: Displacement of [125I]MCP1 from human CCR2b in THP1 cells; assay type: cell-based, THP-1
How it was run: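 Radioligand competition with [125I]-MCP-1 on THP-1 cells. IC50 taken from dose-response curves built from duplicate points; where SD is given, value is mean of at least three independent experiments.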
Target sequence in this assay (P41597 whole entry): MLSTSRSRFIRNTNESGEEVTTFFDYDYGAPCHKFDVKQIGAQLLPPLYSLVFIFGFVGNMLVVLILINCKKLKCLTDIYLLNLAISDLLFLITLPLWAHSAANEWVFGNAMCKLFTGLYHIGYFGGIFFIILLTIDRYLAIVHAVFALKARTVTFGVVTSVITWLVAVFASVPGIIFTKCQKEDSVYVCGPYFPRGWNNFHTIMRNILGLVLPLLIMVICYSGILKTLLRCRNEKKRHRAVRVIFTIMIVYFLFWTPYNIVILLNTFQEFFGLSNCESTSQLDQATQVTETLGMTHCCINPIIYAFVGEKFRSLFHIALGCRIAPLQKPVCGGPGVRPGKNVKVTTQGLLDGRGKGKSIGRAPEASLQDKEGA

[2] = target: T1, C-C chemokine receptor type 2; assay: Antagonist activity at human CCR2 in THP1 cells assessed as inhibition of MCP1-induced calcium flux; assay type: functional, cell-based, THP-1
How it was run: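 THP-1 cells grown in HBSS loading buffer with 1% FBS and 20 mM HEPES, spun down, then loaded 30 min with Fluo-3 AM (2 million cells/mL, 4 µM dye, 20 mM HEPES, 0.1% BSA, 5 mM probenecid). Washed three times into HEPES/NaCl/glucose buffer with 2.5 mM probenecid, 1.25 mM CaCl2 and 0.1% BSA; 150,000 cells/well. Compound added 3 min before 10^-7 M human MCP-1; intracellular Ca2+ read by FLIPR.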
Target sequence in this assay (P41597 whole entry): as above

[3] = target: T1, C-C chemokine receptor type 2; assay: Antagonist activity at human CCR2 in THP1 cells assessed as inhibition of calcium flux in absence of MCP1; assay type: functional, cell-based; conditions: THP-1
Target sequence in this assay (P41597 whole entry, looked up): as the sequence (P41597 whole entry) above

[4] = target: T2, C-C chemokine receptor type 1 (Homo sapiens) (UniProt P32246); assay: Displacement of [125I]MIP-1alpha from human CCR1 in THP cells at 1 uM
T2 sequence (whole entry): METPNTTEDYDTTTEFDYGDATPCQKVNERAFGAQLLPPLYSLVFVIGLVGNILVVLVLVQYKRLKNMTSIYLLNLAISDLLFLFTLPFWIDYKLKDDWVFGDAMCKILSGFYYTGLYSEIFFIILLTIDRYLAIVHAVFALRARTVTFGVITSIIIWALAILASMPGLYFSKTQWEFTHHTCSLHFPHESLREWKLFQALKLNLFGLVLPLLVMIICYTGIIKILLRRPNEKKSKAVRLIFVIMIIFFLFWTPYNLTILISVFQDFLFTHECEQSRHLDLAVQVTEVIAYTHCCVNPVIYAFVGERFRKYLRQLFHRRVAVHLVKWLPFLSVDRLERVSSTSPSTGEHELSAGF

[5] = target: T1, C-C chemokine receptor type 2; assay: Displacement of [125I]MCP1 from human CCR2b in HEK293 cells; assay type: cell-based
How it was run: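 Competition for [125I]-MCP-1 binding on HEK293 cells transfected with human CCR2b receptor.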
Target sequence in this assay (P41597 whole entry): as the sequence (P41597 whole entry) above

[6] = target: T3, C-C chemokine receptor type 1 (Homo sapiens, UniProt P32246); assay: Displacement of [125I]MIP-1alpha from human CCR1 in THP cells
T3 sequence (P32246 whole entry): T2 sequence (whole entry)

Row | SMILES | IC50 [1] | other results
1 | COc1cc(CN2CC[C@@H](NC(=O)CNC(=O)c3cccc(C(F)(F)F)c3)C2)ccc1O | 153 nM | 
2 | O=C(CNC(=O)c1cccc(OC(F)(F)F)c1)N[C@@H]1CCN(Cc2ccc(Cl)cc2)C1 | 489 nM | 
3 | Nc1ccc([N+](=O)[O-])cc1C(=O)NCC(=O)N[C@@H]1CCN(Cc2ccc(Cl)cc2)C1 | 208 nM | 
4 | O=C(CNC(=O)c1cccc(C(F)(F)F)c1)N[C@@H]1CCN(Cc2ccc(Br)cc2)C1 | 166 nM | 
5 | O=C(CNC(=O)c1ccccc1Cl)N[C@@H]1CCN(Cc2ccc(Cl)cc2)C1 | > 10000 nM | 
6 | O=C(CNC(=O)c1cccc(C(F)(F)F)c1)N[C@@H]1CCN(Cc2ccc(Cl)cc2Cl)C1 | 300 nM | 
7 | Cc1cccc(CN2CC[C@@H](NC(=O)CNC(=O)c3cccc(C(F)(F)F)c3)C2)c1 | 3100 nM | 
8 | O=C(CNC(=O)c1cccc(C(F)(F)F)c1)N[C@@H]1CCN(Cc2ccccc2Cl)C1 | 630 nM | 
9 | Cc1cccc(C(=O)NCC(=O)N[C@@H]2CCN(Cc3ccc(Cl)cc3)C2)c1 | 2380 nM | 
10 | CC(=O)Nc1ccc(CN2CC[C@@H](NC(=O)CNC(=O)c3cccc(C(F)(F)F)c3)C2)cc1 | 305 nM | 
11 | Cc1ccccc1C(=O)NCC(=O)N[C@@H]1CCN(Cc2ccc(Cl)cc2)C1 | > 10000 nM | 
12 | Nc1ccc(I)cc1C(=O)NCC(=O)N[C@@H]1CCN(Cc2ccc(Cl)cc2)C1 | 308 nM | 
13 | CSc1ccc(CN2CC[C@@H](NC(=O)CNC(=O)c3cccc(C(F)(F)F)c3)C2)cc1 | 204 nM | 
14 | COc1ccccc1CN1CC[C@@H](NC(=O)CNC(=O)c2cccc(C(F)(F)F)c2)C1 | 1360 nM | 
15 | O=C(CNC(=O)c1cccc(C(F)(F)F)c1)N[C@@H]1CCN(Cc2ccc([N+](=O)[O-])cc2)C1 | 1550 nM | 
16 | Cc1ccccc1CN1CC[C@@H](NC(=O)CNC(=O)c2cccc(C(F)(F)F)c2)C1 | 960 nM | 
17 | O=C(CNC(=O)c1ccc(C(F)(F)F)cc1)N[C@@H]1CCN(Cc2ccc(Cl)cc2)C1 | > 5000 nM | 
18 | O=C(CNC(=O)c1ccccc1C(F)(F)F)N[C@@H]1CCN(Cc2ccc(Cl)cc2)C1 | > 10000 nM | 
19 | Nc1cccc(C(=O)NCC(=O)N[C@@H]2CCN(Cc3ccc(Cl)cc3)C2)c1 | > 10000 nM | 
20 | Nc1ccc(Cl)cc1C(=O)NCC(=O)N[C@@H]1CCN(Cc2ccc(Cl)cc2)C1 | 730 nM | 

Row | SMILES | IC50 [1] | other results
21 | O=C(CNC(=O)c1cccc([N+](=O)[O-])c1)N[C@@H]1CCN(Cc2ccc(Cl)cc2)C1 | 832 nM | 
22 | N#Cc1cccc(C(=O)NCC(=O)N[C@@H]2CCN(Cc3ccc(Cl)cc3)C2)c1 | > 10000 nM | 
23 | O=C(CNC(=O)c1cccc(C(F)(F)F)c1)N[C@@H]1CCN(Cc2cccc(Cl)c2)C1 | > 5000 nM | 
24 | Cc1ccc(C(=O)NCC(=O)N[C@@H]2CCN(Cc3ccc(Cl)cc3)C2)cc1 | 10000 nM | 
25 | O=C(CNC(=O)c1cccc(C(F)(F)F)c1)N[C@@H]1CCN(Cc2ccccc2)C1 | 690 nM | 
26 | COc1cccc(C(=O)NCC(=O)N[C@@H]2CCN(Cc3ccc(Cl)cc3)C2)c1 | > 10000 nM | 
27 | N#Cc1ccc(CN2CC[C@@H](NC(=O)CNC(=O)c3cccc(C(F)(F)F)c3)C2)cc1 | 2650 nM | 
28 | Nc1ccccc1C(=O)NCC(=O)N[C@@H]1CCN(Cc2ccc(Cl)cc2)C1 | > 10000 nM | 
29 | O=C(CNC(=O)c1ccc(Cl)cc1)N[C@@H]1CCN(Cc2ccc(Cl)cc2)C1 | > 5000 nM | 
30 | O=C(CNC(=O)c1cccc(C(F)(F)F)c1)N[C@@H]1CCN(Cc2ccc(O)cc2)C1 | 226 nM | IC50 [2]: 365 nM; Activity [3]: inactive
31 | O=C(CNC(=O)c1cccc(Br)c1)N[C@@H]1CCN(Cc2ccc(Cl)cc2)C1 | 785 nM | 
32 | O=C(CNC(=O)c1cccc(C(F)(F)F)c1)N[C@@H]1CCN(Cc2ccccc2-c2ccc3ccccc3c2)C1 | 759 nM | 
33 | O=C(CNC(=O)c1ccccc1)N[C@@H]1CCN(Cc2ccc(Cl)cc2)C1 | > 10000 nM | 
34 | COc1cccc(CN2CC[C@@H](NC(=O)CNC(=O)c3cccc(C(F)(F)F)c3)C2)c1 | 3170 nM | 
35 | O=C(CNC(=O)c1cccc(C(F)(F)F)c1)N[C@@H]1CCN(Cc2ccc(OC(F)(F)F)cc2)C1 | 610 nM | 
36 | O=C(CNC(=O)c1cccc(F)c1)N[C@@H]1CCN(Cc2ccc(Cl)cc2)C1 | 4330 nM | 
37 | Nc1ccc(Br)cc1C(=O)NCC(=O)N[C@@H]1CCN(Cc2ccc(Cl)cc2)C1 | 643 nM | 
38 | O=C(CNC(=O)c1cccc(C(F)(F)F)c1)N[C@@H]1CCN(Cc2ccc(F)cc2)C1 | 960 nM | 
39 | O=C(CNC(=O)c1cccc(Cl)c1)N[C@@H]1CCN(Cc2ccc(Cl)cc2)C1 | 2400 nM | 

Stronger by IC50 [1], values ahead:

Row | IC50 [1] | SMILES | other results
40 | 5.3 nM | COc1ccc(CN2CC[C@@H](NC(=O)CNC(=O)c3cc(C(F)(F)F)ccc3N)C2)cc1N | 
41 | 19 nM | C=Cc1ccc(CN2CC[C@@H](NC(=O)CNC(=O)c3cc(C(F)(F)F)ccc3N)C2)cc1 | 
42 | 42 nM | Nc1ccc(C(F)(F)F)cc1C(=O)NCC(=O)N[C@@H]1CCN(Cc2ccc(O)cc2)C1 | 
43 | 88 nM | Nc1ccc(OC(F)(F)F)cc1C(=O)NCC(=O)N[C@@H]1CCN(Cc2ccc(Cl)cc2)C1 | 
44 | 59 nM | CCc1ccc(CN2CC[C@@H](NC(=O)CNC(=O)c3cccc(C(F)(F)F)c3)C2)cc1 | 
45 | 114 nM | COc1ccc(CN2CC[C@@H](NC(=O)CNC(=O)c3cccc(C(F)(F)F)c3)C2)cc1 | 
46 | 116 nM | Cc1ccc(CN2CC[C@@H](NC(=O)CNC(=O)c3cccc(C(F)(F)F)c3)C2)cc1 | IC50 [2]: 64 nM; Activity [3]: inactive
47 | 121 nM | C=Cc1ccc(CN2CC[C@@H](NC(=O)CNC(=O)c3cccc(C(F)(F)F)c3)C2)cc1 | 
48 | 96 nM | Nc1ccc(C(F)(F)F)cc1C(=O)NCC(=O)N[C@@H]1CCN(Cc2ccc(Cl)cc2Cl)C1 | 
49 | 20 nM | Cc1ccc(CN2CC[C@@H](NC(=O)CNC(=O)c3cc(C(F)(F)F)ccc3N)C2)cc1 | 
50 | 3.2 nM | Cc1ccc(CN2CC[C@@H](NC(=O)CNC(=O)c3cc(C(F)(F)F)ccc3N)C2)c(C)c1 | IC50 [2]: 7.5 nM; Activity [3]: inactive
51 | 20 nM | COc1ccc(CN2CC[C@@H](NC(=O)CNC(=O)c3cc(C(F)(F)F)ccc3N)C2)cc1 | 
52 | 11 nM | CCc1ccc(CN2CC[C@@H](NC(=O)CNC(=O)c3cc(C(F)(F)F)ccc3N)C2)cc1 | IC50 [2]: 5.3 nM; Activity [3]: inactive
53 | 26 nM | Nc1ccc(C(F)(F)F)cc1C(=O)NCC(=O)N[C@@H]1CCN(Cc2ccc(Cl)cc2)C1 | inhibition [4]: 25%; IC50 [2]: 23.1 nM; IC50 [5]: 45 nM; IC50 [6]: > 1000 nM; Activity [3]: inactive
54 | 4.1 nM | Nc1cc(CN2CC[C@@H](NC(=O)CNC(=O)c3cc(C(F)(F)F)ccc3N)C2)ccc1Cl | 
55 | 6.1 nM | Cc1ccc(CN2CC[C@@H](NC(=O)CNC(=O)c3cc(C(F)(F)F)ccc3N)C2)cc1N | 
56 | 53 nM | COc1ccc(CN2CC[C@@H](NC(=O)CNC(=O)c3cc(C(F)(F)F)ccc3N)C2)cc1O | 
57 | 39 nM | COc1cc(CN2CC[C@@H](NC(=O)CNC(=O)c3cc(C(F)(F)F)ccc3N)C2)ccc1O | 
58 | 14 nM | Nc1cc(CN2CC[C@@H](NC(=O)CNC(=O)c3cc(C(F)(F)F)ccc3N)C2)ccc1O | 
